# Bioassay records: PubChem, several laboratories
# ATG4B inh = ATG4B (human) cysteine protease inhibition | Q9Y4P1 | actives 0.51% (n = 340,000) | ATG4B cleavage of LC3-PLA2, NBD-HPC fluorescence, 1 h | inhibition, % at 8.33 µM | AID 504462; in the data active = inhibition above about 40%
# Myeloid diff MLP = promotes myeloid progenitor differentiation | actives 1% (n = 360,000) | ER-HoxA9 myeloid progenitors, lysozyme-GFP differentiation, flow cytometry | calls only at 10 µM | AID 624256;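 active = normalized GFP-positive differentiation at or above the plate's own cutoff, the solvent-only control mean plus 3 SD; inconclusive = no clear call, values can overlap the other calls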;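 note: cells exposed to compound for four days before flow analysis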
# Exocytosis inh = blocks lytic granule exocytosis; inhibition, % at 10 µM; actives 0.66% (n = 360,000); TALL-104 LAMP-1 surface exposure, flow cytometry; cells stimulated with thapsigargin and PMA;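 active = inhibition above about 55%, limit read from the data; inconclusive = no clear call, values can overlap the other calls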
# Arr AP2 block = human beta-arrestin and AP2 interaction inhibition; FITC-arrestin peptide / GST-AP2 beads, flow cytometry; AP2 beta2 appendage carries R879A mutation; inhibition, % at 10 µM; actives 0.31% (n = 340,000); AID 504490;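 active = inhibition above a set limit, near 3 SD of compounds lacking own fluorescence, cut at about 54% in these data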
#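 Test system: GST-tagged AP2 beta2-adaptin appendage (R879A) on 4 µm glutathione beads; also added: fluorescein-tagged arrestin peptide at 50 nM final; timing: 12 min plus 1 h, RT; signal: flow cytometry, FL1 (488/535 nm); read-out: percent drop in bead-associated FITC signal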
# ABCB6 inh MLPCN = human ABCB6 transporter inhibition | fluorescence ratio to DMSO, % at 10 µM | Q9NP58 | actives 0.19% (n = 360,000) | K562-ABCB6 porphyrin accumulation, flow cytometry, 1 h; hits give low values;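 active = fluorescence ratio to DMSO below 75%, the collection mean minus 3 SD; inconclusive = too few cells collected in the well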;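 note: signal is porphyrin accumulated inside mitochondria; lower ratio means ABCB6 inhibition with less porphyrin fluorescence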
# CendR NRP1 mod = modulators of CendR peptide binding to human neuropilin-1. inhibition, % at 25 µM. FAM-RPARPAR peptide binding to NRP-1, fluorescence polarization. O14786. actives 0.85% (n = 360,000);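 active = inhibition or corrected inhibition above about 18%, plus a signal ratio from 0.5 to 1.5, limit read from the data, passing the limit was not always enough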
# Target sequence (O14786 whole entry, looked up): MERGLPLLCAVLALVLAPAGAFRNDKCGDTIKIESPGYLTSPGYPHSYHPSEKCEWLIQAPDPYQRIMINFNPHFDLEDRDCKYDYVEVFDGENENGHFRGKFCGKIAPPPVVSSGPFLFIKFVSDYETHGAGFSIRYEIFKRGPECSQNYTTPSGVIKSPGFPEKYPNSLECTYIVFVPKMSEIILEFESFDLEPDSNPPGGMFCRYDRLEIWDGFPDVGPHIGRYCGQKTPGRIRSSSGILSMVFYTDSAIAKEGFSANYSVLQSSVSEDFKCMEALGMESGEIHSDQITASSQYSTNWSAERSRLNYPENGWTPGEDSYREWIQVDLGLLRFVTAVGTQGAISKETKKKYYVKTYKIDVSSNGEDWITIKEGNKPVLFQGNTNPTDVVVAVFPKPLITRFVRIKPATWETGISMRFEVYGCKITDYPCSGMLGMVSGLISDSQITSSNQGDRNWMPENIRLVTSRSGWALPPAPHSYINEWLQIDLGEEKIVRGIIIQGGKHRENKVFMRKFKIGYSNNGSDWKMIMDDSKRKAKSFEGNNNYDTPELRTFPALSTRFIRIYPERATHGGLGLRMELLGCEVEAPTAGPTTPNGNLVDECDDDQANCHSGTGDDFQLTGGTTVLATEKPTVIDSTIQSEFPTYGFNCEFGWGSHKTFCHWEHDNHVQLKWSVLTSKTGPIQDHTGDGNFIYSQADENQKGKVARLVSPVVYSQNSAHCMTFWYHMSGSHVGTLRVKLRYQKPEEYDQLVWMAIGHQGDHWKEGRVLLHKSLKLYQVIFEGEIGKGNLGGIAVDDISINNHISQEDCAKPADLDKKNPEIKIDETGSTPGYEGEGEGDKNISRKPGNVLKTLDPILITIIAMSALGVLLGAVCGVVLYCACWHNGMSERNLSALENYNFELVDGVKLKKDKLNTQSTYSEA
# A number is an active result; i = inactive; ? = inconclusive; nt = no result shown; + = active, no number; ! = not confirmed by another sample. Most compounds without a hit are left out; they make up all but 3.3% or so of the library.
SMILES,ATG4B inh,Myeloid diff MLP,Exocytosis inh,Arr AP2 block,ABCB6 inh MLPCN,CendR NRP1 mod
Cc1ccc(SCCN2CCN(C)CCC2=O)cc1,i,i,i,i,i,26
COc1cc(C2CC(=O)Oc3c(C(CCN4CCCC(C)C4)c4ccc(N(C)C)cc4)c(OC)cc(OC)c32)cc(OC)c1OC (stereo unspecified),i,i,i,i,i,25
O=C(O)[C@@H]1CCCN(S(=O)(=O)c2cccc3cccnc23)C1,i,i,i,i,i,26
O=C(c1ccc([N+](=O)[O-])s1)N1CCc2ccccc21,i,+,i,i,i,i
COc1ccc(C2=CC3=C(Br)C(=O)C(C)(OC(=O)c4ccco4)C(=O)C3=CO2)cc1 (stereo unspecified),82,+,i,i,i,i
NC(=O)c1nn(CC(=O)Nc2ccc3c(c2)OCO3)cc1[N+](=O)[O-],i,i,i,i,i,i
COc1ccc(NC(=O)COC(=O)CCc2ccc(S(=O)(=O)N3CCOCC3)cc2)c(OC)c1,i,i,i,i,i,i
CC1=CC(=O)C=CC1=Nc1ccc(N(C)C)cc1,nt,?,84,nt,i,i
Cn1c(OCC2CCCO2)nc2cc(-c3ccccc3)sc2c1=O (stereo unspecified),nt,i,i,nt,i,i
Cc1ccccc1N/C(=N/S(=O)(=O)c1ccccc1)c1ccc(F)cc1,i,+,i,i,i,i
CC(=O)NS(=O)(=O)c1ccc(NC(=O)C(C)NS(=O)(=O)/C=C/c2ccccc2)cc1 (stereo unspecified),i,i,i,i,i,20
CCCCCCCC(=O)OCC(O)CO (stereo unspecified),i,i,i,i,i,i
CCN1CCN(C2=CC3=CC(=C(C#N)C#N)CCC3CC2)CC1 (stereo unspecified),i,+,i,i,i,i
CC(C)Oc1ccc(S(=O)(=O)N2CCOCC2)cc1NC(=O)C1CCC1,i,i,i,i,i,i
CC(C)c1ccc(O)c(NC(=S)NC(=O)c2ccc3c(c2)OCO3)c1,i,i,i,i,i,i
CC1CC(C)CN(C(=O)COC(=O)c2nn(C)c(=O)c3ccccc23)C1 (stereo unspecified),i,i,i,i,i,i
O=C(/C=C/c1ccc(F)cc1)N1CC[C@@]2(O)CCCC[C@H]2C1,i,+,i,i,i,i
Cc1cc(C)c(C(=O)Nc2ccc(C)c(C)c2)c(CC(C)(C)C(=O)O)c1,i,i,i,i,i,i
CC(=O)N1CC(C)Sc2ccc(S(=O)(=O)NC3CCCCC3C)cc21 (stereo unspecified),i,i,i,i,i,21
COc1ccc(NC(=O)NNC(=O)C(O)(c2ccccc2)c2ccccc2)cc1,i,i,i,i,i,28
COc1ccccc1NC(=O)C(=O)N/N=C/c1ccc([N+](=O)[O-])s1,i,+,i,i,i,i
O=C(Nc1ccccc1Cl)C1CCCN(S(=O)(=O)c2cccc3cccnc23)C1 (stereo unspecified),i,?,i,i,i,i
O=C(Nc1cccc(Cl)c1)c1ccc(NCCCN2CCOCC2)c([N+](=O)[O-])c1,i,i,i,i,i,i
COc1cccc(NC(=S)N(Cc2cccc(Br)c2)CC2CCC(C(=O)O)CC2)c1 (stereo unspecified),i,i,i,i,i,30.5
Cc1cccnc1NC(=O)c1ccco1,i,i,i,i,i,22
SMILES,ATG4B inh,Myeloid diff MLP,Exocytosis inh,Arr AP2 block,ABCB6 inh MLPCN,CendR NRP1 mod
Cc1ccccc1N=C(N)Nc1ccccc1C,i,i,i,i,i,37
C[C@@H]1CN([C@@H](C)CO)S(=O)(=O)c2ccc(C#Cc3cccc(F)c3)cc2O[C@@H]1CN(C)CC1CC1,nt,i,i,nt,i,i
CCCCCc1cc(=O)oc2c(C(CCN3CCCC(C)C3)c3ccc(N(C)C)cc3)c(OC)cc(OC)c12 (stereo unspecified),i,i,81,i,i,i
COCc1c(C(=O)OCC(=O)NCCc2ccc(S(N)(=O)=O)cc2)oc2ccccc12,i,i,i,i,i,21
CC(C)OC(=O)CN1C(=O)S/C(=C/c2ccc(N3CCCCC3)o2)C1=O,i,i,63,i,i,i
O=C(c1cnn2c(C(F)(F)F)cc(-c3cccs3)nc12)N1CCOCC1,i,i,i,i,i,i
Cc1cc(NC(=O)c2ccc(Cl)cc2Cl)n(-c2ccccc2)n1,i,i,i,i,i,18
O=C(O)/C=C/c1cnn(-c2ccccc2)c1,i,i,i,i,i,i
CCSCc1nnc(SCC(=O)Nc2cc(F)ccc2C)n1C,i,i,i,i,i,i
CCCCCCSC1=C(C#N)C(c2ccccc2)CC(=O)N1 (stereo unspecified),i,i,i,i,i,i
CCOC(=O)CCCNC(=O)CN1C(=O)NC(c2ccccc2)(c2ccccc2)C1=O,i,i,i,i,i,i
CC(C)Oc1ccc(S(=O)(=O)N2CCOCC2)cc1NC(=O)CSC(=S)N1CCCC1,nt,+,i,nt,i,i
O=C(Nc1nnc(S(=O)(=O)N2CCCCCC2)s1)c1ccc(Cl)cc1,i,?,i,i,i,i
CCN1CCc2nc3sc(C(=O)N4CCc5ccccc5C4)c(N)c3cc2C1,i,i,i,i,i,i
Cc1cc(-c2cccs2)c2c(N)c(C(=O)c3ccc4c(c3)OCO4)sc2n1,i,+,i,i,i,i
COC(=O)C1=C(C)N(CC2CC2)C(=NCc2cccc(C(F)(F)F)c2)N[C@H]1c1ccccc1,i,+,i,i,i,i
CCCOc1ccc(-c2nc(C#N)c(N3CCN(C)CC3)o2)cc1,i,i,i,i,i,34
CCCC(=O)N(c1ccc(OCC)cc1)S(=O)(=O)c1ccc2c3c(cccc13)C(=O)N2C,i,+,i,i,i,i
CCCOc1ccc(NC(=O)CC2C(=O)OCC3CCCCN32)cc1 (stereo unspecified),i,i,i,i,i,i
COc1cc2ccc(C(C)=NNC(N)=S)cc2cc1OC,nt,+,i,nt,i,i
COc1ccc(S(=O)(=O)N2CCCOC2CNC(=O)C(=O)NCc2ccco2)cc1 (stereo unspecified),i,i,i,nt,i,i
COc1ccc(N=C2C(=Nc3ccc(OC)cc3)N(c3ccc(OC)cc3)C(=S)N2C(=O)c2ccc(OC)cc2)cc1,i,i,i,i,i,i
Cc1cccc(C)c1NC(=O)C(C1CC1)n1c(-c2ccc(C(F)(F)F)cc2)nc2ccccc21 (stereo unspecified),nt,i,i,nt,nt,i
NC(=S)n1[nH]c(-c2ccc([N+](=O)[O-])cc2)c(N=Nc2ccc(Cl)cc2)c1=O,i,i,i,i,i,i
COc1ccc(NC(=O)C2CCN(C(=O)Nc3ccccc3)CC2)cc1S(=O)(=O)N(C)C,i,i,i,i,i,23
